Data taken from publication PMC10100262 (Chemmedchem, 2022).

Legend:
Determination of log D = assay type: physicochemical; conditions: pH 7.4
In short: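 68Ga-labeled peptide conjugate, molar activity adjusted to 1 GBq/μmol, 0.7–1 MBq per test. Partitioned between 1-octanol and 0.05 M phosphate buffer pH 7.4 by vigorous shaking for 2 min. Phases separated by centrifugation; equal aliquots of each phase γ-counted. Run thrice, each in triplicate.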

[1] = assay type: in vitro ADME; conditions: pooled human serum, 37 °C; activity in precipitated serum protein pellet
In short: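 68Ga-labeled peptide conjugate (20–25 MBq; molar activity set to 1 GBq/μmol) incubated in pooled human serum at 37 °C. Samples taken at 15-min intervals into an equal volume of ice-cold ethanol, held 1 min on ice and centrifuged 90 s. Activity measured in pellet and supernatant; supernatant analyzed by radio-HPLC. Three experiments per radioligand.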

C[C@@H](O)[C@H](NC(=O)[C@@H]1CSSC[C@H](NC(=O)[C@@H](Cc2ccccc2)NC(=O)CN2CCN(CC(=O)O)CCN(CC(=O)O)CCN(CC(=O)O)CC2)C(=O)N[C@@H](Cc2ccc(O)cc2)C(=O)N[C@H](Cc2c[nH]c3ccccc23)C(=O)N[C@@H](CCCCN)C(=O)N[C@@H]([C@@H](C)O)C(=O)N1)C(=O)O [[^68Ga]Ga‐8, metal not drawn]
logD (Determination of log D; 1‐octanol/phosphate buffer): -4.09 ± 0.07 | protein‐associated activity (protein‐bound activity fraction) [1]: 19.7±2.2%

C[C@@H](O)[C@H](NC(=O)[C@@H]1CSSC[C@H](NC(=O)[C@@H](Cc2ccccc2)NC(=O)CCC(C(=O)O)N2CCN(CC(=O)O)CCN(CC(=O)O)CCN(CC(=O)O)CC2)C(=O)N[C@@H](Cc2ccc(O)cc2)C(=O)N[C@H](Cc2c[nH]c3ccccc23)C(=O)N[C@@H](CCCCN)C(=O)N[C@@H]([C@@H](C)O)C(=O)N1)C(=O)O (some centres unmarked) [[^68Ga]Ga‐9, metal not drawn]
logD (Determination of log D): -4.11 ± 0.11 | protein‐associated activity (protein‐bound activity fraction) [1]: 29.0±3.5%

C[C@@H](O)[C@H](NC(=O)[C@@H]1CSSC[C@H](NC(=O)[C@@H](Cc2ccccc2)NC(=O)CC[C@H](C(=O)O)N2CCN(CC(=O)O)CCN(CC(=O)O)CC2)C(=O)N[C@@H](Cc2ccc(O)cc2)C(=O)N[C@H](Cc2c[nH]c3ccccc23)C(=O)N[C@@H](CCCCN)C(=O)N[C@@H]([C@@H](C)O)C(=O)N1)C(=O)O [[^68Ga]Ga‐10, metal not drawn]
logD (Determination of log D; 1‐octanol/phosphate buffer): -3.72 ± 0.02 | protein‐associated activity (protein‐bound activity fraction) [1]: 16.9±3.5%

C[C@@H](O)[C@H](NC(=O)[C@@H]1CSSC[C@H](NC(=O)[C@@H](Cc2ccccc2)NC(=O)CCC(C(=O)O)N2CCN3CCN(CCN(CC(=O)O)CC3)CC2)C(=O)N[C@@H](Cc2ccc(O)cc2)C(=O)N[C@H](Cc2c[nH]c3ccccc23)C(=O)N[C@@H](CCCCN)C(=O)N[C@@H]([C@@H](C)O)C(=O)N1)C(=O)O (some centres unmarked) [[^68Ga]Ga‐11, metal not drawn]
logD (Determination of log D): -3.02 ± 0.08 | protein‐associated activity (protein‐bound activity fraction) [1]: 15.7±3.6%
